# The sample as a whole holds a higher share of hits than the screen did.
# PKD1 kinase inh: PKD1 (human) kinase inhibition; Q15139; PKD1 kinase fluorescence polarization assay; inhibition, % (concentration not given with the values); 200,000 compounds, 0.056% hits
# Target sequence (Q15139 whole entry, looked up): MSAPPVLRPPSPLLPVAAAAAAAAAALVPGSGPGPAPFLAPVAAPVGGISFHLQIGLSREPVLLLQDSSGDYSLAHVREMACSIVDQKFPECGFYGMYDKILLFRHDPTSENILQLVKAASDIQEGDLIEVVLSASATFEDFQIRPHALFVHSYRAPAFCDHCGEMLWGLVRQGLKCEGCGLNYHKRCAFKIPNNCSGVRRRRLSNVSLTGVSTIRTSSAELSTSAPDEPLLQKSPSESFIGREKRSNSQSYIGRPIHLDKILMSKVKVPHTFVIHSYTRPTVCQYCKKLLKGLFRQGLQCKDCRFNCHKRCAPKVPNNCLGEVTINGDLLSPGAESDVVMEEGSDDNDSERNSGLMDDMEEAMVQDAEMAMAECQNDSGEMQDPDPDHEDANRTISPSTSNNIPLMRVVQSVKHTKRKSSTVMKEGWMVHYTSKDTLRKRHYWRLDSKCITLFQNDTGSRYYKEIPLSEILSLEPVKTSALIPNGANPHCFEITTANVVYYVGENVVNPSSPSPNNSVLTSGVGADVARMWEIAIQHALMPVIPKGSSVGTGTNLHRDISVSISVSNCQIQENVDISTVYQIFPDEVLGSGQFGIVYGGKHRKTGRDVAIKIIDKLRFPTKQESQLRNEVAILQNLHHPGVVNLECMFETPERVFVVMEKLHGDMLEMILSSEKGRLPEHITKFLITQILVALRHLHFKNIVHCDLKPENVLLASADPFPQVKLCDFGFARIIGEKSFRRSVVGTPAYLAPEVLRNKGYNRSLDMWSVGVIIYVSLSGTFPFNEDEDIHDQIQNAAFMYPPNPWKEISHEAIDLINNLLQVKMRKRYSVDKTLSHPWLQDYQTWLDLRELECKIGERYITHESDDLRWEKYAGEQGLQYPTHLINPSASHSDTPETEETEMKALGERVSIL
# GSH fluor: GSH bead compound fluorescence profile; GSH beads flow cytometry, compound fluorescence 488/530 nm; stronger effect = higher value; AID 1776; fluorescence (KMESF) at 10 µM; 190,000 compounds, 0.25% hits; in the data active = fluorescence above about 89;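 also: glutathione beads carrying GST-tagged Bcl family fusion proteins plus one bare bead set; values are compound well signal with DMSO vehicle wells as background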
# Lmaj promast: reduces viability of Leishmania major promastigotes | resazurin fluorescence viability | inhibition, % at 10 µM | 200,000 compounds, 9% hits | AID 1063;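 also: promastigotes grown with compound for 44 hours at 28 °C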
# Avidin fluor: compound fluoresces at 488/530 nm on avidin beads; compound fluorescence 488/530 nm, flow cytometry; stronger effect = higher value; fluorescence (KMESF) at 10 µM; 220,000 compounds, 0.38% hits; in the data active = fluorescence above about 47
# ABCG2 inh: blocks JC-1 efflux by human ABCG2 transporter; 190,000 compounds, 0.1% hits; Q9UNQ0; inhibition, % at 6.6 µM; AID 1325; IgMXP3 cells, flow cytometry;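 active = inhibition above 80%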;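 also: 0% = DMSO and 100% = nicardipine control wells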
#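 Test system: ABCG2 IgMXP3 and barcoded ABCB1 CCRF-Adr cell mix; Schedule: cells with compound and JC-1, 10 min at 25 °C, rotating, no wash; Technique: flow cytometry of retained JC-1 fluorescence; Measure: % inhibition of efflux relative to nicardipine and DMSO; Controls: nicardipine high and DMSO low controls.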
# ABCB1 block: human ABCB1 inhibition, ABCG2 as counter-screen. inhibition, % at 6.6 µM. AID 1326. 190,000 compounds, 0.067% hits. P08183. CCRF-Adr cells, JC-1 efflux, flow cytometry; in the data active = inhibition above about 40%;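 also: 0% = vehicle and 100% = reference inhibitor; higher value means more JC-1 retained so stronger ABCB1 efflux block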
# Active calls of the source: *; nt = no result given. Rule as the data show it, unless noted: active = inhibition above about 50%; inactive = the rest.
SMILES,PKD1 kinase inh,GSH fluor,Lmaj promast,Avidin fluor,ABCG2 inh,ABCB1 block
CCNC(=O)N1CCCC(C(=O)c2ccc(OC)c(OC)c2)C1 (centres undefined),4,14,-5,11,3,1
Cc1c(C(C)(C)C)c(C=S)n2ccccc12,13,17,63*,31,1,0
COC(=O)C1CCN(C(=O)/C=C/c2ccc(OC)cc2)CC1,-1,26,-6,26,0,0
Cc1cccc2c(N)c3c(nc12)CCCC3 (tested in a mixture with another compound),0,9,67*,9,1,0
COc1cc(C(c2nnnn2C2CCCC2)N2CCN(C)CC2)cc(OC)c1OC (centres undefined),-9,22,9,9,0,0
Cc1oc(-c2cc(F)ccc2F)nc1CN1CCN(c2cnccn2)CC1,1,26,-4,10,4,2
O=C1COc2ccc(C(=O)COC(=O)Cn3cnc4ccccc43)cc2N1,3,272*,11,7,1,0
Cc1ccc(NC(CNS(=O)(=O)c2ccc(Cl)cc2)c2ccccc2)cc1 (centres undefined),8,13,53*,121*,1,0
Cc1ccc(CN2C3CCCC2CC(NC(=O)c2ccc(C)cc2)C3)cc1 (centres undefined),-2,11,81*,9,2,2
Cc1nn(CCCC(=O)Nc2cc(Oc3ccc(F)cc3)cc([N+](=O)[O-])c2)c(C)c1[N+](=O)[O-],-8,21,100*,12,24,8
C=CCNC(=O)/C(=C/c1cccc([N+](=O)[O-])c1)NC(=O)c1ccco1,-3,23,-7,11,0,0
COc1ccc2cc3cc(C(=O)NCCN4CCN(Cc5ccccc5)CC4)oc3nc2c1,13,46,95*,33,2,1
O=C(NCCOC12CC3CC(CC(C3)C1)C2)c1cccc(Br)c1,-3,8,94*,11,6,1
CCOC(=O)c1c(-c2ccccc2Cl)csc1NC(=O)c1cc(S(=O)(=O)N2CCOCC2)ccc1C,-11,3,83*,7,6,0
CCc1ccccc1S(=O)(=O)Cc1ccc(C(=O)NCc2ccc3c(c2)OCO3)o1,-2,26,8,6,0,0
COc1ccc([N+](=O)[O-])cc1NC(=O)c1cn(-c2ccc(C)c(C)c2)c(=O)c2ccccc12,-9,11,-2,8,5,1
Cc1cccc(NC(=S)N(CCN2CCOCC2)Cc2cc3cc4c(cc3[nH]c2=O)OCO4)c1,-1,18,-2,6,2,0
CC(NC(=S)Nc1ccc(S(=O)(=O)N2CCOCC2)cc1)C1CC2CCC1C2 (centres undefined),2,8,63*,1,-9,-1
O=C1CCC/C1=c1\s/c(=C\c2cccnc2)c(=O)n1-c1ccccc1,9,9,55*,14,7,1
O=C1C2CCCN2C(=O)N1CCN1CCN(c2ccccc2)CC1 (centres undefined),-1,4,61*,10,4,1
CN(CC(=O)Nc1ccc(S(=O)(=O)N2CCCC2)cc1)Cc1cccc(Cl)c1Cl,12,9,99*,0,7,1
CS(=O)(=O)N(CC(=O)N1CCN(c2ccc(F)cc2)CC1)c1ccc(F)c(Cl)c1,0,5,-2,7,2,0
N#CC1=C(SCc2ccccc2)NC(=O)CC1c1cccc(O)c1 (centres undefined),-4,7,62*,9,1,0
CCOC(=O)c1ccc(NC(=O)CSc2nc3c(c(=O)n2CC)SC(C)C3)cc1 (centres undefined),-15,17,53*,6,2,1
Cc1nn(Cc2ccccc2)c2c1C(c1ccc(Cl)cc1)C(C#N)=C(N)O2 (centres undefined),2,14,85*,24,-1,2
SMILES,PKD1 kinase inh,GSH fluor,Lmaj promast,Avidin fluor,ABCG2 inh,ABCB1 block
CCCNC(=S)N1CCC(c2nc3cc(C)c(C)cc3[nH]2)CC1,5,10,2,9,3,0
CC(=O)c1cc(F)c(N2CCN(C(=O)COc3ccccc3F)CC2)cc1C,3,18,-3,31,5,1
O=C(CSc1ncc(-c2ccccc2)n1C1CCCC1)N1CCc2ccccc21,-7,25,50*,22,44,5
O=C(COC(=O)CNS(=O)(=O)c1ccc2ccccc2c1)Nc1ccccc1Sc1ccccc1,0,10,-2,8,4,1
Cc1ccc(OCCn2c(CCCO)nc3ccccc32)cc1,-1,16,54*,25,14,2
COc1ccc(S(=O)(=O)N2CCOCC2)cc1NC(=O)CO/N=C/c1ccccc1OC(F)F,-3,11,7,8,19,14
Cn1cc(S(=O)(=O)CC(=O)Nc2ccc3c(c2)OCO3)c2ccccc21,-12,91*,18,194*,0,0
CCOC(=O)c1ccc(NC(=S)NN2CCOCC2)cc1,-9,9,53*,12,7,nt
CC(=O)N/C(=C/c1ccc([N+](=O)[O-])cc1)C(=O)O,0,10,-6,3,4,0
COc1ccc(CN(C(=O)c2ccc(-c3ccccc3)[nH]2)C(C(=O)NCC2CCCO2)c2ccc(C)o2)cc1 (centres undefined),5,12,26,6,23,7
CCOc1ccc(-c2nnc(-c3ccccc3)n2-c2ccccc2)cc1,-1,60,65*,9,4,1
Cc1ccc2nc(NC(=O)C3CCN(S(=O)(=O)c4cccs4)CC3)sc2c1,7,16,52*,16,0,0
O=C(c1ccc(Cl)cc1)N1C2C=CC(C2)C1(C(F)(F)F)C(F)(F)F (centres undefined),-8,24,64*,3,1,0
Cc1cccc(C(=O)NC(=S)N2CCN(C(=S)NC(=O)c3cccc(C)c3)CC2)c1,-2,7,73*,13,-10,0
CC1OC(OC2C(OC3C(O[C@H]4CC[C@]5(C)C6C=C[C@]78OC[C@@]9(CC[C@@H](C)[C@H](C)C97)[C@H](O)C[C@@]8(C)[C@]6(C)CC[C@H]5C4(C)C)OC(C)C(O)C3O)OC(CO)C(O)C2O)C(O)C(O)C1O (some centres undefined),nt,nt,nt,20,nt,nt
O=C(CN(c1ccccc1)S(=O)(=O)c1ccccc1)NCCSc1ccccn1,-5,12,0,12,0,0
Cc1ccc(NC(=O)[C@@H](NC(=O)c2cccc(S(=O)(=O)N3CCOCC3)c2)C(C)C)cc1C,-8,6,76*,11,19,0
CCOC(=O)N1CCN(c2ccc([N+](=O)[O-])cc2)CC1,5,10,-8,4,14,1
COc1ccc(CC2(CO)CCN(Cc3cc4ccccc4o3)CC2)cc1,1,16,79*,1,7,6
COc1ccc(C2CC(c3cccs3)=Nc3ccccc3S2)cc1 (centres undefined),2,13,64*,17,3,1
Cn1c2c(c(=O)[nH]c1=O)C(c1cccc(O)c1)C1=C(N2)c2ccccc2C1=O (centres undefined),1,21,3,11,2,0
Cc1cc(C)n(Cc2n[nH]c(=S)n2Cc2ccccc2)n1,-7,19,-5,8,26,4

# Screening data as filed in PubChem BioAssay.
